Assay results from ChEMBL document CHEMBL2069277, “Small molecules that regulate zymosan phagocytosis of macrophage through deactivation of Rho GTPases” (Bioorg Med Chem, 2012).
Active and inactive are the calls of the source. No cut-off for these calls is given here.

Tests used:
[1] = test system: RAW264.7; test: Inhibition of zymosan phagocytosis in mouse RAW264.7 cells at 10 uM preincubated before zymosan addition by flow cytometry; type: functional, cell-based
Method in brief: (§1)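 CD11b+ peritoneal macrophages (4 × 10^6/well) or RAW264.7 cells (2 × 10^6/well) were adhered 2 h and pretreated 30 min (5, 10, 20 µM; screen at 10 µM). Cells were scraped, washed, and incubated with FITC-zymosan (5 particles/cell) for 1 h at 37 °C. After washing, uptake was read by flow cytometry as a phagocytic index relative to untreated cells. Cytochalasin D 5 µM was the control.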

[2] = test system: RAW264.7; test: Reduction in GTP-bound Rac2 protein expression in mouse RAW264.7 cells at 20 uM preincubated for 20 mins before zymosan exposure for 15 mins by Western blot based pull down assay; type: functional, cell-based
Method in brief: (§2)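 RAW264.7 cells were pretreated with 20 µM (20 min for Rac1 and Rac2; 5 min for Cdc42), then given zymosan 200 µg/ml for 15 min. GTP-bound Rac1, Rac2 and Cdc42 were pulled down with an active pull-down kit and western blotted. Bands were quantified by densitometry and normalized to β-actin.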

[3] = test system: Peritoneal macrophage cell; test: Effect on Dectin-1 mRNA expression in C57BL/6 mouse CD11b(+) peritoneal macrophages at 20 uM preincubated for 30 mins before zymosan exposure for 6 hrs by real-time PCR
[4] = test system: RAW264.7; test: Reduction in GTP-bound Rac1 protein expression in mouse RAW264.7 cells at 20 uM preincubated for 20 mins before zymosan exposure for 15 mins by Western blot based pull down assay; type: functional, cell-based; method in brief: as §2
[5] = test system: RAW264.7; test: Reduction in GTP-bound Cdc42 protein expression in mouse RAW264.7 cells at 20 uM preincubated for 5 mins before zymosan exposure for 15 mins by Western blot based pull down assay; type: functional, cell-based; method in brief: as §2
[6] = test system: Peritoneal macrophage cell; test: Inhibition of zymosan phagocytosis in C57BL/6 mouse CD11b(+) peritoneal macrophages preincubated before zymosan addition by flow cytometry; type: functional, cell-based; method in brief: as §1
[7] = test system: Peritoneal macrophage cell; test: Effect on TLR6 mRNA expression in C57BL/6 mouse CD11b(+) peritoneal macrophages at 20 uM preincubated for 30 mins before zymosan exposure for 6 hrs by real-time PCR
[8] = Toxicity in zymosan-induced C57BL/6 mouse CD11b(+) peritoneal macrophages at 5 to 20 uM preincubated before zymosan addition; type: cell-based; details: peritoneal macrophage cell
[9] = test system: Peritoneal macrophage cell; test: Effect on TLR2 mRNA expression in C57BL/6 mouse CD11b(+) peritoneal macrophages at 20 uM preincubated for 30 mins before zymosan exposure for 6 hrs by real-time PCR
[10] = test system: Peritoneal macrophage cell; test: Effect on TLR1 mRNA expression in C57BL/6 mouse CD11b(+) peritoneal macrophages at 20 uM preincubated for 30 mins before zymosan exposure for 6 hrs by real-time PCR
[11] = test system: RAW264.7; test: Toxicity in zymosan-induced mouse RAW264.7 cells at 5 to 20 uM preincubated before zymosan addition; type: cell-based; details: raw264.7, 20 µM
[12] = test system: RAW264.7; test: Inhibition of zymosan phagocytosis in mouse RAW264.7 cells preincubated before zymosan addition by flow cytometry; type: functional, cell-based; method in brief: as §1
[13] = test system: Peritoneal macrophage cell; test: Inhibition of zymosan phagocytosis in C57BL/6 mouse CD11b(+) peritoneal macrophages at 20 uM preincubated before zymosan addition by flow cytometry; type: functional, cell-based; method in brief: as §1
[14] = species on record: Mus musculus; test: Inhibition of zymosan-induced PI3K in C57BL/6 mouse CD11b(+) peritoneal macrophages assessed as reduction in AKT Ser473 phosphorylation at 20 uM preincubated for 15 mins before zymosan exposure for 30 mins by Western blot
Method in brief: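 CD11b+ peritoneal macrophages from male C57BL/6 mice (thioglycollate-elicited; cells pooled from twenty mice) were pretreated with 20 µM for 15 min, then given zymosan 200 µg/ml for 30 min. Western blot for phospho-Akt (Ser473) and total Akt. p-Akt was quantified by densitometry and expressed as fold change.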

Question: Which inhibition [1] does the source give for `CCCOc1ccc(-c2cccc(C(=O)NCCN(CC)CC)c2)cc1` here?
Answer: Its inhibition is “inactive”.

Question: For `CCCOc1ccc(-c2cccc(C(=O)NCCCN3CCOCC3)c2)cc1`, which inhibition [1] is on record?
Answer: Its inhibition is “inactive”.

Question: For `CCCOc1ccc(-c2cccc(C(=O)NCCCN3CCCCC3)c2)cc1`, which inhibition [1] is on record?
Answer: Its inhibition is “Active”.

Question: With `CCCOc1ccc(-c2cccc(C(=O)NCCCN(C)C)c2)cc1` as the compound, how does the inhibition [1] read?
Answer: The inhibition was “Active”.

Question: For `CCCNC(=O)c1cccc(-c2ccc(OCCC)cc2)c1`, which inhibition [1] is on record?
Answer: The inhibition was “Active”.

Question: With `CCCOc1ccc(-c2cccc(C(=O)NCCCN3CCCC3)c2)cc1` as the compound, how does the inhibition [1] read?
Answer: Its inhibition is “Active”.

Question: With `CCCOc1ccc(-c2cccc(C(=O)NCCCN(CC)CC)c2)cc1` as the compound, how does the Activity [2] read?
Answer: The Activity was “Active”.

Question: What about the Activity [3] of the same compound?
Answer: Its Activity is “inactive”.

Question: What about the Activity [4] of the same compound?
Answer: The Activity was “Active”.

Question: What about the Activity [5] of the same compound?
Answer: The Activity was “Active”.

Question: And the inhibition [6]?
Answer: Its inhibition is “Dose-dependent effect”.

Question: And the Activity [7]?
Answer: The Activity was “inactive”.

Question: And the Activity [8]?
Answer: Its Activity is “Non-toxic”.

Question: And the Activity [9]?
Answer: Its Activity is “inactive”.

Question: And the Activity [10]?
Answer: Its Activity is “inactive”.

Question: And the Activity [11]?
Answer: The Activity was “Non-toxic”.

Question: What about the inhibition [12] of the same compound?
Answer: Its inhibition is “Dose-dependent effect”.

Question: For `O=c1cc(N2CCOCC2)oc2c(-c3ccccc3)cccc12`, which inhibition [13] is on record?
Answer: The inhibition was “inactive”.

Question: And the inhibition [14]?
Answer: The inhibition was “Active”.
